Laboratory results taken from ChEMBL document CHEMBL1123589, “Phenylpiperazine-based radiopharmaceuticals for brain imaging. 3. Synthesis and evaluation of radioiodinated 1-alkyl-4-phenylpiperazines” (J Med Chem, 1987).

How the values were obtained:
Details in all cases: in vivo
Rattus norvegicus [1] = assay: The biodistribution of the [125I]-labeled compound in rats after intravenous injection was evaluated in lung at 1.00 hrs; value ranges from 0.33-0.37 (ID.kg/g); format: ADME, organism-based
Procedure, shortened: (§1)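 Male Sprague-Dawley rats (250–300 g), under ether anesthesia, given 10–15 μCi of the NCA ¹²⁵I-labeled agent iv in 0.1 mL saline. Groups of N = 3 were killed at 0.25, 1 or 4 h. Blood and tissues were removed, weighed and counted in a γ-well scintillation counter. Values are mean % ID·kg/g (range).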

Rattus norvegicus [2] = assay: The biodistribution of the [125I]-labeled compound in rats after intravenous injection was evaluated in blood at 1.00 hrs (ID.kg/g); format: ADME, organism-based
Procedure, shortened: (§2)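 Male Sprague-Dawley rats (250–300 g) under ether anesthesia were given an iv injection of no-carrier-added 125I-labelled agent (10–15 μCi in 0.1 mL saline). The agent was iodinated with chloramine-T in acetate buffer and purified by C-18 HPLC. Groups of N = 3 were killed at 0.25, 1 and 4 h. Blood and tissues were weighed and γ-counted. Values are % ID·kg/g, mean (range).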

Rattus norvegicus [3] = assay: The biodistribution of the [125I]-labeled compound in rats after intravenous injection was evaluated in fat at 1.00 hrs (ID.kg/g); format: ADME, organism-based, Adipose tissue; procedure, shortened: as §2
Rattus norvegicus [4] = assay: The biodistribution of the [125I]-labeled compound in rats after intravenous injection was evaluated in thyroid at 4.00 hrs; value ranges from 3.21-5.02 (ID.kg/g); format: ADME, organism-based, Thyroid gland
Procedure, shortened: (§3)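 Male Sprague-Dawley rats (250–300 g) under ether anesthesia given iv 0.1 mL saline containing 10–15 μCi of NCA ¹²⁵I-labeled agent (chloramine-T iodination, HPLC-purified). Groups of 3 killed at 0.25, 1 and 4 h. Blood and tissues excised, weighed and γ-counted. Values are mean (range) of % injected dose × body mass (kg) per gram of tissue.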

Rattus norvegicus [5] = assay: The biodistribution of the [125I]-labeled compound in rats after intravenous injection was evaluated in blood at 4.00 hrs (ID.kg/g); format: ADME, organism-based; procedure, shortened: as §2
Rattus norvegicus [6] = assay: The biodistribution of the [125I]-labeled compound in rats after intravenous injection was evaluated in brain at 1.00 hrs; value ranges from 0.23-0.32 (ID.kg/g); format: ADME, organism-based; procedure, shortened: as §2
Rattus norvegicus [7] = assay: The biodistribution of the [125I]-labeled compound in rats after intravenous injection was evaluated in adrenal at 1.00 hrs; value ranges from 0.83-0.85 (ID.kg/g); format: ADME, organism-based; procedure, shortened: as §2
Rattus norvegicus [8] = assay: The biodistribution of the [125I]-labeled compound in rats after intravenous injection was evaluated in thyroid at 0.25 hrs; value ranges from 1.12-1.29 (ID.kg/g); format: ADME, organism-based, Thyroid gland; procedure, shortened: as §3
Rattus norvegicus [9] = assay: The biodistribution of the [125I]-labeled compound in rats after intravenous injection was evaluated in brain at 0.25 hrs (ID.kg/g); format: ADME, organism-based; procedure, shortened: as §2
Rattus norvegicus [10] = assay: The biodistribution of the [125I]-labeled compound in rats after intravenous injection was evaluated in lung at 4.00 hrs; value ranges from 0.19-0.25 (ID.kg/g); format: ADME, organism-based; procedure, shortened: as §1
Rattus norvegicus [11] = assay: The biodistribution of the [125I]-labeled compound in rats after intravenous injection was evaluated in blood at 0.25 hrs (ID.kg/g); format: ADME, organism-based; procedure, shortened: as §2
Rattus norvegicus [12] = assay: The biodistribution of the [125I]-labeled compound in rats after intravenous injection was evaluated in heart at 1.00 hrs (ID.kg/g); format: ADME, organism-based; procedure, shortened: as §2
Rattus norvegicus [13] = assay: The biodistribution of the [125I]-labeled compound in rats after intravenous injection was evaluated in lung at 0.25 hrs; value ranges from 0.55-0.57 (ID.kg/g); format: ADME, organism-based; procedure, shortened: as §1
Rattus norvegicus [14] = assay: The biodistribution of the [125I]-labeled compound in rats after intravenous injection was evaluated in heart at 0.25 hrs; value ranges from 0.11-0.15 (ID.kg/g); format: ADME, organism-based; procedure, shortened: as §2
Rattus norvegicus [15] = assay: The biodistribution of the [125I]-labeled compound in rats after intravenous injection was evaluated in kidney at 4.00 hrs; value ranges from 0.18-0.23 (ID.kg/g); format: ADME, organism-based; procedure, shortened: as §1
Rattus norvegicus [16] = assay: The biodistribution of the [125I]-labeled compound in rats after intravenous injection was evaluated in muscle at 1.00 hrs (ID.kg/g); format: ADME, organism-based, Muscle tissue; procedure, shortened: as §3
Rattus norvegicus [17] = assay: The biodistribution of the [125I]-labeled compound in rats after intravenous injection was evaluated in liver at 1.00 hrs; value ranges from 0.34-0.44 (ID.kg/g); format: ADME, organism-based; procedure, shortened: as §1
Rattus norvegicus [18] = assay: The biodistribution of the [125I]-labeled compound in rats after intravenous injection was evaluated in liver at 4.00 hrs; value ranges from 0.42-0.55 (ID.kg/g); format: ADME, organism-based; procedure, shortened: as §1
Rattus norvegicus [19] = assay: The biodistribution of the [125I]-labeled compound in rats after intravenous injection was evaluated in liver at 0.25 hr; value ranges from 0.19-0.27 (ID.kg/g); format: ADME, organism-based; procedure, shortened: as §1
Rattus norvegicus [20] = assay: The biodistribution of the [125I]-labeled compound in rats after intravenous injection was evaluated in adrenal at 0.25 hrs; value ranges from 0.58-0.61 (ID.kg/g); format: ADME, organism-based; procedure, shortened: as §2
Rattus norvegicus [21] = assay: The biodistribution of the [125I]-labeled compound in rats after intravenous injection was evaluated in kidney at 0.25 hr; value ranges from 0.37-0.45 (ID.kg/g); format: ADME, organism-based; procedure, shortened: as §1
Rattus norvegicus [22] = assay: The biodistribution of the [125I]-labeled compound in rats after intravenous injection was evaluated in adrenal at 4.00 hrs; value ranges from 0.90-0.97 (ID.kg/g); format: ADME, organism-based; procedure, shortened: as §2
Rattus norvegicus [23] = assay: The biodistribution of the [125I]-labeled compound in rats after intravenous injection was evaluated in muscle at 4.00 hrs (ID.kg/g); format: ADME, organism-based, Muscle tissue; procedure, shortened: as §3
Rattus norvegicus [24] = assay: The biodistribution of the [125I]-labeled compound in rats after intravenous injection was evaluated in fat at 0.25 hr (ID. kg/g); format: ADME, organism-based, Adipose tissue; procedure, shortened: as §2
Rattus norvegicus [25] = assay: The biodistribution of the [125I]-labeled compound in rats after intravenous injection was evaluated in thyroid at 1.00 hrs; value ranges from 1.22-1.36 (ID.kg/g); format: ADME, organism-based, Thyroid gland; procedure, shortened: as §3
Rattus norvegicus [26] = assay: The biodistribution of the [125I]-labeled compound in rats after intravenous injection was evaluated in muscle at 0.25 hrs (ID.kg/g); format: ADME, organism-based, Muscle tissue; procedure, shortened: as §3
Rattus norvegicus [27] = assay: The biodistribution of the [125I]-labeled compound in rats after intravenous injection was evaluated in fat at 4.00 hrs (ID.kg/g); format: ADME, organism-based, Adipose tissue; procedure, shortened: as §2
Rattus norvegicus [28] = assay: The biodistribution of the [125I]-labeled compound in rats after intravenous injection was evaluated in heart at 4.00 hrs; value ranges from 0.05-0.06 (ID.kg/g); format: ADME, organism-based; procedure, shortened: as §1
Rattus norvegicus [29] = assay: The biodistribution of the [125I]-labeled compound in rats after intravenous injection was evaluated in kidney at 1.00 hrs; value ranges from 0.29-0.35 (ID.kg/g); format: ADME, organism-based; procedure, shortened: as §1
Rattus norvegicus [30] = assay: The biodistribution of the [125I]-labeled compound in rats after intravenous injection was evaluated in brain at 4.00 hrs; value ranges from 0.17-0.21 (ID.kg/g); format: ADME, organism-based; procedure, shortened: as §2

CC(C)CN1CCN(c2ccc(I)cc2)CC1
Biodistribution (Rattus norvegicus [1]): 0.37%
Biodistribution (Rattus norvegicus [2]): 0.01 % ID·kg/g
Biodistribution (Rattus norvegicus [3]): 0.02 % ID·kg/g
Biodistribution (Rattus norvegicus [4]): 5.02%
Biodistribution (Rattus norvegicus [5]): 0.01 % ID·kg/g
Biodistribution (Rattus norvegicus [6]): 0.32%
Biodistribution (Rattus norvegicus [7]): 0.85%
Biodistribution (Rattus norvegicus [8]): 1.29%
Biodistribution (Rattus norvegicus [9]): 0.25%
Biodistribution (Rattus norvegicus [10]): 0.25%
Biodistribution (Rattus norvegicus [11]): 0.01 % ID·kg/g
Biodistribution (Rattus norvegicus [12]): 0.09%
Biodistribution (Rattus norvegicus [13]): 0.57%
Biodistribution (Rattus norvegicus [14]): 0.15%
Biodistribution (Rattus norvegicus [15]): 0.23%
Biodistribution (Rattus norvegicus [16]): 0.02 %ID·kg/g
Biodistribution (Rattus norvegicus [17]): 0.44%
Biodistribution (Rattus norvegicus [18]): 0.55%
Biodistribution (Rattus norvegicus [19]): 0.27%
Biodistribution (Rattus norvegicus [20]): 0.61%
Biodistribution (Rattus norvegicus [21]): 0.45%
Biodistribution (Rattus norvegicus [22]): 0.97%
Biodistribution (Rattus norvegicus [23]): 0.03 %ID·kg/g
Biodistribution (Rattus norvegicus [24]): 0.02 % ID·kg/g
Biodistribution (Rattus norvegicus [25]): 1.36%
Biodistribution (Rattus norvegicus [26]): 0.03 % ID·kg/g
Biodistribution (Rattus norvegicus [27]): 0.04%
Biodistribution (Rattus norvegicus [28]): 0.07%
Biodistribution (Rattus norvegicus [29]): 0.35%
Biodistribution (Rattus norvegicus [30]): 0.21%
